Consider four substances from paper PMC10424151 (Molecular Therapy. Nucleic Acids, 2023).

Series [1] in a line: Dynamic light-scattering measurement of hydrodynamic radius. The format is physicochemical. Conditions: DLS, 100 μM peptide + 1 μM bDNA, 1 h incubation, 25 °C. In short, it runs like this: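 bDNA was dissolved in self-assembly buffer, pH 7.4, and filtered through 0.22 µm. Linear peptide (100 µM) was incubated with 1 µM bDNA for 1 h, with peptide alone as control. DLS was read at 658 nm with a 175° scattering angle at 25°C, averaging triplicate readings. Rh came from autocorrelation analysis via the translational diffusion coefficient and the Stokes-Einstein relation.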

The target in the next series is T1, DNase I (Homo sapiens, UniProt P24855).
T1 sequence (P24855 23-282): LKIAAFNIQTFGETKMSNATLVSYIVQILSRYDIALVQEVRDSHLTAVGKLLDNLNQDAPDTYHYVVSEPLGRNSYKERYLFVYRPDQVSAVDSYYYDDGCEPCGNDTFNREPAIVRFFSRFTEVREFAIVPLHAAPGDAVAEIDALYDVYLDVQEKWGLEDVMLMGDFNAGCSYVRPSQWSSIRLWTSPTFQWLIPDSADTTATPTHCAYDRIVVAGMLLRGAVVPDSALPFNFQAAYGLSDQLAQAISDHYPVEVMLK
The series is described as follows: DNase I stability assay. The settings on record: for stability of peptide-bDNA complex in the presence of DNase I: 1 μM bDNA + 50 or 100 μM peptide, 10 U/mL DNase I, up to 30 min, 37 °C, 2% AGE. The format is in vitro ADME. In short, it runs like this:
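Complexes of 1 µM bDNA pre-incubated with 100 µM linear peptide were exposed to 10 U/mL DNase I for 15 and 30 min. A second set used 1 µM bDNA with 50 µM linear peptide, digested for 5, 10, 20 and 30 min at 37°C. Digests were run on 2% agarose gels at 80 V for 25 min, and stability was judged from band intensity.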

For a further series, the system named is Alexa 488 bDNA. The series is described as follows: Absorbance. Type of series: binding. The settings on record: 1 μM Alexa 488 bDNA, peptide/bDNA 0:1 to 100:1, 1 h, 25 °C, 495 nm. In short, it runs like this: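 Alexa 488-labelled bDNA (1 μM) incubated 1 h at 25 °C with linear test peptide at peptide/bDNA molar ratios 0:1 to 100:1. UV-vis absorbance spectra recorded over 450–550 nm. Hypochromicity expressed as ΔOD_r = (OD0 − OD)/OD0, where OD0 is free labelled bDNA and OD is the bDNA–peptide complex, then plotted against molar ratio.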

A short description of series [2]: Zeta potential measurement. Type of series: physicochemical. Conditions: 1 μM bDNA + 100 μM peptide, 1 h, 25 °C. In short, it runs like this:
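bDNA (1 μM) incubated 1 h with 100 μM linear test peptide. bDNA alone and peptide alone at the same concentrations incubated 1 h at 25 °C as controls. Zeta potential […] by the Smoluchowski approximation. Values are the mean of triplicate readings.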

Series [3] has as its system bDNAaso. The series is described as follows: Isothermal titration calorimetry of linear peptides with bDNA. The format is binding. Conditions: 25 °C, 1 μM bDNA titrated with 100 μM peptide, 1× TEAM buffer pH 7.4.
The nature of series [4]: Release of bDNA from peptide complexes. Conditions: 1 μM bDNAaso + 100 μM W4R4 in serum-free DMEM, 1% SDS, 30 min, 2% agarose gel. Type of series: in vitro ADME. In short, it runs like this: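 Gel-shift release: 1 μM bDNAaso was complexed with 100 μM test peptide in 20 μL serum-free DMEM for 1 h at room temperature. The complex was exposed to 1% SDS for 30 min, then run on 2% agarose for 25 min at constant 80 V and the gel imaged.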

The next series deals with HCT-116 cells. The series is described as follows: Cellular uptake of Alexa 488-labeled bDNA by FACS. The format is cell-based. The settings on record: HCT-116, 75 nM Alexa 488-labeled bDNA + 25 μM peptide, overnight. In short, it runs like this:
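HCT-116 cells (2×10^5 per well) seeded overnight in serum-free DMEM, then washed twice with PBS. Alexa 488-bDNA (75 nM) premixed with test peptide (25 μM) in DMEM about 30 min at room temperature, added to cells and left overnight at 37 °C. Cells detached with 0.25% trypsin/0.53 mM EDTA (5 min, 37 °C), pelleted at 700 × g for 5 min, washed twice, resuspended in PBS and analysed by flow cytometry.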
(In flow cytometry, cells or beads pass a laser one at a time.)

Series [5] concerns bDNAaso. As to the kind of experiment: CD titration of bDNAaso with linear peptides. The format is binding. Conditions: 1 μM bDNA, 5 to 100 μM peptide, 25 °C (Figures 4G and S13G).

On to Ac-WWWGGGRRR-Am [W3R3], for which the “change of hydrodynamic radii of the peptide in the presence of bDNAs” value (“change of hydrodynamic radii … of bDNAs” for short) in series [1] is listed as “moderate increase”. Also, the “stability of peptide-bDNA complex in the presence of DNase I” value (“stability of peptide-bDNA complex” below) on DNase I was “retained the stability”.
For the substance Ac-WWWGGHHHH-Am [W3H4], the “change of hydrodynamic radii … of bDNAs” value in series [1] was “moderate increase”.
As to Ac-WWWWGGHHHH-Am [W4H4], the “change of hydrodynamic radii … of bDNAs” value in series [1] is listed as “increased significantly”. Also, on DNase I, the “stability of peptide-bDNA complex” value is listed as “degraded close to the control”. Also, the “protection of peptide-bound bDNAs against nuclease degradation” value on DNase I (peptide-bound bDNAs, Figures S19 and S20) worked out at 20%. The “change in absorbance of Alexa 488 bDNA with increasing molar ratio of peptide” value in the series with Alexa 488 bDNA was “no significant alteration in absorbance”.
Regarding Ac-WWWWGGRRRR-Am [W4R4], the “change of hydrodynamic radii … of bDNAs” value in series [1] was “increased significantly”. The “zeta potential of bDNA in the presence of the peptide” value in series [2] is “positive zeta potential”. The “binding affinity to bDNAaso relative to other peptide-bound bDNAs (ITC)” value in the series with bDNAaso [3] is “about nine times higher”. In addition, the “stability of peptide-bDNA complex” value on DNase I is on record as “retained the stability”. For the same substance, the “effect of SDS on the W4R4-bDNAaso complex” value in series [4] is “triggered the release”. Further, the “cellular internalization relative to W3R3 (FACS)” value in the series with HCT-116 cells is 1.7 fold. Further, in the series on Alexa 488 bDNA, the “change in absorbance of Alexa 488 bDNA with increasing molar ratio of peptide” value is given as “significant decline in absorbance”. The “CD peak intensities of bDNA in peptide-bDNA complex” value in the series on bDNAaso [5] was “flattened to the baseline”.
